Experimental data from ChEMBL document CHEMBL4680335, “Synthesis, anticancer and antimicrobial evaluation of new benzofuran based derivatives: PI3K inhibition, quorum sensing and molecular modeling study” (Bioorg Med Chem, 2021).
Converted amounts (≈) assume the structure as drawn.

What was measured:
[1] = Inhibition of quorum sensing in Chromobacterium violaceum ATCC 12472 assessed as inhibition zone at 5 mg/ml incubated for 48 hrs by well diffusion method; format: functional; conditions: read-out: IZ
In short: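 Chromobacterium violaceum ATCC 12472 grown in LB broth at 28 °C, 48 h. 50 μL inoculated into 5 ml soft LB agar and overlaid on LB agar plates. Wells received 100 μL compound in DMSO (5 mg/ml); DMSO as negative control. 28 °C, 48 h. Growth-inhibition radius r1 and pigment-plus-growth radius r2 measured; QS inhibition = r2 − r1 (mm).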

MCF7 [2] = test: Antiproliferative activity against human MCF7 cells assessed as reduction in cell growth; format: functional, cell-based
HeLa = test: Antiproliferative activity against human HeLa cells assessed as reduction in cell growth; format: functional, cell-based
PC-3 = test: Antiproliferative activity against human PC3 cells assessed as reduction in cell growth; format: functional, cell-based
HepG2 = test: Antiproliferative activity against human HepG2 cells assessed as reduction in cell growth; format: functional, cell-based
Candida albicans [3] = test: Antifungal activity against Candida albicans CS35 assessed as reduction in fungal growth incubated for 18 hrs by two-fold serial dilution method; format: functional
In short: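 Broth microdilution per CLSI M27-A3/M38-A2. Selection: compounds active in agar diffusion. Twofold (1:1) dilutions in 0.1 ml yeast peptone dextrose medium; fluconazole as positive control.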

[4] = Safety index, ratio of IC50 for cytotoxicity against human WI-38 cells to IC50 for antiproliferative activity against human MCF7 cells; format: toxicity, cell-based; conditions: WI-38 cells versus MCF7 cells
[5] = target: Phosphatidylinositol 4,5-bisphosphate 3-kinase catalytic subunit alpha isoform (Homo sapiens, UniProt P42336); test: Inhibition of human PI3Kalpha by ELISA
In short: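 Human PI3Kα activity measured by ELISA in wells coated with a PI3K-specific antibody. Standard or test compound was added at room temperature and absorbance read. A log–log standard curve related absorbance to standard concentration. Percent inhibition was calculated against control, and IC50 was obtained from concentration/inhibition curves.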

[6] = Safety index, ratio of IC50 for cytotoxicity against human WI-38 cells to IC50 for antiproliferative activity against human PC-3 cells; format: toxicity, cell-based; conditions: WI-38 cells versus PC-3 cells
Bacillus cereus [7] = test: Antibacterial activity against Bacillus cereus UW85 assessed as reduction in bacterial growth incubated for 18 hrs by two-fold serial dilution method; format: functional
In short: (§1)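 Broth microdilution per CLSI 2015. Selection: compounds active in agar diffusion. Twofold (1:1) dilutions in 0.1 ml MH broth; inoculum 5 × 10^6 CFU/ml diluted suspension. Ampicillin/clavulanic acid as positive control.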

WI-38 = test: Cytotoxicity against human WI38 cells by MTT assay; format: cell-based
Staphylococcus aureus [8] = test: Antibacterial activity against Staphylococcus aureus ATCC 29213 assessed as reduction in bacterial growth incubated for 18 hrs by two-fold serial dilution method; format: functional; in short: as §1
Bacillus cereus [9] = test: Antibacterial activity against Bacillus cereus UW85 assessed as diameter of zone inhibition at 5 mg/ml incubated for 24 hrs by agar plate diffusion method; format: functional; conditions: read-out: DIZ
In short: (§2)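 Cup (well) agar diffusion in Mueller Hinton agar. Overnight MH broth culture diluted to 0.5 McFarland; 20 μL mixed into MH agar at 50 °C, poured into 9-cm plates. Wells cut with a cork borer and filled with 100 μL compound in DMSO (final 5 mg/mL). DMSO as negative control, ampicillin/clavulanic acid as reference. 37 °C, 24 h; inhibition zone diameter in mm.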

[10] = Safety index, ratio of IC50 for cytotoxicity against human WI-38 cells to IC50 for antiproliferative activity against human HepG2 cells; format: toxicity, cell-based; conditions: WI-38 cells versus HepG2 cells
[11] = Safety index, ratio of IC50 for cytotoxicity against human WI-38 cells to IC50 for antiproliferative activity against human HeLa cells; format: toxicity, cell-based; conditions: WI-38 cells versus HeLa cells
Candida albicans [12] = test: Antifungal activity against Candida albicans CS35 assessed as diameter of zone inhibition at 5 mg/ml incubated for 24 hrs by agar plate diffusion method; format: functional; conditions: read-out: DIZ
In short: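 Cup diffusion using Sabouraud's medium for C. albicans. 100 μL compound in DMSO (5 mg/mL) per well, DMSO as negative control, fluconazole as reference. 37 °C, 24 h; inhibition zone diameter in mm.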

Staphylococcus aureus [13] = test: Antibacterial activity against Staphylococcus aureus ATCC 29213 assessed as diameter of zone inhibition at 5 mg/ml incubated for 24 hrs by agar plate diffusion method; format: functional; conditions: read-out: DIZ; in short: as §2
MCF7 [14] = test: Induction of cell cycle arrest in human MCF7 cells assessed as accumulation at G0-G1 phase at […] incubated for 24 hrs by propidium iodide staining based flow cytometry analysis (reference value: 53.89 %); format: functional; parameters: dose or concentration left out as unconfirmed
MCF7 [15] = test: Induction of apoptosis in human MCF7 cells assessed as early apoptotic cells at […] incubated for 24 hrs by Annexin V-FITC and propidium iodide staining based flow cytometry analysis (reference value: 0.42 %); format: functional; parameters: dose or concentration left out as unconfirmed
MCF7 [16] = test: Induction of apoptosis in human MCF7 cells assessed as accumulation at preG1 phase at […] incubated for 24 hrs by propidium iodide staining based flow cytometry analysis (reference value: 1.78 %); format: functional; parameters: dose or concentration left out as unconfirmed
MCF7 [17] = test: Induction of apoptosis in human MCF7 cells assessed as necrotic cells at […] incubated for 24 hrs by Annexin V-FITC and propidium iodide staining based flow cytometry analysis (reference value: 1.21 %); format: functional; parameters: dose or concentration left out as unconfirmed
MCF7 [18] = test: Induction of apoptosis in human MCF7 cells assessed as late apoptotic cells at […] incubated for 24 hrs by Annexin V-FITC and propidium iodide staining based flow cytometry analysis (reference value: 0.15 %); format: functional; parameters: dose or concentration left out as unconfirmed
MCF7 [19] = test: Induction of cell cycle arrest in human MCF7 cells assessed as accumulation at G2/M phase at […] incubated for 24 hrs by propidium iodide staining based flow cytometry analysis (reference value: 9.85 %); format: functional; parameters: dose or concentration left out as unconfirmed
MCF7 [20] = test: Induction of cell cycle arrest in human MCF7 cells assessed as accumulation at S phase at […] incubated for 24 hrs by propidium iodide staining based flow cytometry analysis (reference value: 36.26 %); format: functional; parameters: dose or concentration left out as unconfirmed

Sequence of Phosphatidylinositol 4,5-bisphosphate 3-kinase catalytic subunit alpha isoform (P42336 whole entry, canonical isoform): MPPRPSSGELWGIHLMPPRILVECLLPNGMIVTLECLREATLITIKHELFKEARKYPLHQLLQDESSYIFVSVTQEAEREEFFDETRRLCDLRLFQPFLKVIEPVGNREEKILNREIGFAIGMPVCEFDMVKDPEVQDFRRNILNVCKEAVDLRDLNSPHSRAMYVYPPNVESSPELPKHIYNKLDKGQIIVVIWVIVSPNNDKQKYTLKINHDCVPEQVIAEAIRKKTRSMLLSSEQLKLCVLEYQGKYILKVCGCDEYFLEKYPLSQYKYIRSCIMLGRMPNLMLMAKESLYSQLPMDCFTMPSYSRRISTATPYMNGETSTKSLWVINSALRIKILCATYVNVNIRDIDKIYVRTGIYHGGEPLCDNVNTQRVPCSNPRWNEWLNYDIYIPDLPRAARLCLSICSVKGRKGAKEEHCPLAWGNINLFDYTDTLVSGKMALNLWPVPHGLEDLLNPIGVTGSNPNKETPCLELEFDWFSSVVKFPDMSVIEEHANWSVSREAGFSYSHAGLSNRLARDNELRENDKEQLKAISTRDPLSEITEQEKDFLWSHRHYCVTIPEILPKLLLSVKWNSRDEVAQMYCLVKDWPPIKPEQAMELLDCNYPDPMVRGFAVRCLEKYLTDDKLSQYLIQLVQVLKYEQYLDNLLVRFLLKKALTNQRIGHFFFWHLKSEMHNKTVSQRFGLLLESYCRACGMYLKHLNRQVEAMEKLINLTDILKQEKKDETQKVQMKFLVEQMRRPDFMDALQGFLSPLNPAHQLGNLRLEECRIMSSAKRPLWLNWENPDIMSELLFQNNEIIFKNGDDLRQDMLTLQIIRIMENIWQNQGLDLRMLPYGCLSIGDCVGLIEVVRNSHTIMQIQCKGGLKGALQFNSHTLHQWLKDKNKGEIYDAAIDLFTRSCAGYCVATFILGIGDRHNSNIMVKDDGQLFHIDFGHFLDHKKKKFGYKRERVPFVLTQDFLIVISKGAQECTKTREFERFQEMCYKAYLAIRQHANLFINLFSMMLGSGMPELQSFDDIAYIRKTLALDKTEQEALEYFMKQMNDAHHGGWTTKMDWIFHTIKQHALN

C/C(=N\Nc1nc(-c2cc3ccccc3o2)cs1)c1cc2ccccc2o1
zone of inhibition at 5000 µg/mL [1]: 2 mm | IC50 (MCF7 [2]): 25.6 µM | IC50 (HeLa): 24.1 µM | IC50 (PC-3): 34.2 µM | IC50 (HepG2): 21.2 µM

C/C(=N\Nc1nc(C)cs1)c1cc2ccccc2o1
MIC (Candida albicans [3]): 128 µg/mL (≈ 472 µM) | zone of inhibition at 5000 µg/mL [1]: 7 mm | selectivity ratio [4]: 9.06 | IC50 (MCF7 [2]): 4.89 µM | IC50 [5]: 20.5 µM | selectivity ratio [6]: 4.93 | MIC (Bacillus cereus [7]): 128 µg/mL (≈ 472 µM) | IC50 (WI-38): 44.3 µM | MIC (Staphylococcus aureus [8]): 64 µg/mL (≈ 236 µM) | zone of inhibition at 5000 µg/mL (Bacillus cereus [9]): 11 mm | IC50 (PC-3): 8.99 µM | selectivity ratio [10]: 11.1 | selectivity ratio [11]: 4.94 | zone of inhibition at 5000 µg/mL (Candida albicans [12]): 10 mm | IC50 (HepG2): 4 µM

C/C(=N\Nc1nc(-c2ccc(C)cc2)cs1)c1cc2ccccc2o1
IC50 (MCF7 [2]): 11.1 µM | IC50 (HeLa): 14.3 µM | IC50 (PC-3): 21.4 µM | IC50 (HepG2): 14.1 µM

CN1CCN(C(=S)Cc2cc3ccccc3o2)CC1
IC50 (MCF7 [2]): 73.5 µM | IC50 (PC-3): 83.8 µM | IC50 (HepG2): 64.5 µM

COc1ccc(/N=N/C(C=O)=C(/O)c2cc3ccccc3o2)cc1
zone of inhibition at 5000 µg/mL (Staphylococcus aureus [13]): 7 mm | MIC (Bacillus cereus [7]): 265 µg/mL (≈ 822 µM) | MIC (Staphylococcus aureus [8]): 128 µg/mL (≈ 397 µM) | zone of inhibition at 5000 µg/mL (Bacillus cereus [9]): 5 mm | IC50 (PC-3): 56.3 µM | IC50 (HepG2): 42.1 µM

CCOC(=O)Cc1csc(N/N=C(\C)c2cc3ccccc3o2)n1
zone of inhibition at 5000 µg/mL [1]: 3 mm | selectivity ratio [4]: 5.61 | IC50 (MCF7 [2]): 6.55 µM | IC50 [5]: 7.8 µM | selectivity ratio [6]: 2.8 | IC50 (HeLa): 9.26 µM | Activity (MCF7 [14]): 43.95% | IC50 (WI-38): 36.8 µM | Activity (MCF7 [15]): 3.27% | Activity (MCF7 [16]): 17.66% | Activity (MCF7 [17]): 6.29% | Activity (MCF7 [18]): 8.1% | IC50 (PC-3): 13.1 µM | Activity (MCF7 [19]): 22.34% | selectivity ratio [10]: 4.75 | Activity (MCF7 [20]): 33.71% | selectivity ratio [11]: 3.97

COc1ccc(-c2csc(N/N=C(\C)c3cc4ccccc4o3)n2)cc1
zone of inhibition at 5000 µg/mL [1]: 3 mm | IC50 (MCF7 [2]): 18.9 µM | IC50 (HeLa): 18.7 µM | IC50 (PC-3): 28.9 µM | IC50 (HepG2): 15.7 µM

O=CC(/N=N/c1ccc(Cl)cc1)=C(\O)c1cc2ccccc2o1
zone of inhibition at 5000 µg/mL (Staphylococcus aureus [13]): 9 mm | IC50 (HeLa): 38.2 µM | MIC (Bacillus cereus [7]): 256 µg/mL (≈ 783 µM) | MIC (Staphylococcus aureus [8]): 128 µg/mL (≈ 392 µM) | zone of inhibition at 5000 µg/mL (Bacillus cereus [9]): 6 mm | IC50 (PC-3): 51.8 µM | IC50 (HepG2): 37.3 µM
